Measured values as given in ChEMBL document CHEMBL1127497, “Studies on antiulcer drugs. 7. 2-Guanidino-4-pyridylthiazoles as histamine H2-receptor antagonists with potent gastroprotective effects against nonsteroidal antiinflammatory drug-induced injury” (J Med Chem, 1994).

What was measured:
[1] = tested on: Rattus norvegicus; experiment: Inhibition of aspirin induced gastric lesions in rats after peroral dose of 32 mg/kg; type: functional; conditions: Stomach, route oral
How it was run: (§1)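 Male SD rats (~200 g), fasted 24 h. Test compound given orally in 0.1% MC, then aspirin 200 mg/kg in 0.2 N HCl/0.1% MC (10 mL/kg) orally 30 min later. Rats killed 1 h after aspirin. Ulcer index is the summed lesion length (mm); % inhibition is relative to controls. Seven rats per group for screening; ED50 by probit from three doses, ten rats per dose.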

[2] = tested on: Rattus norvegicus; experiment: Inhibition of histamine stimulated gastric acid secretion in lumen perfused anaesthetized rats after 1 mg/kg intravenous dose; type: functional; conditions: Stomach
How it was run: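 Male SD rats (~250 g), fasted 24 h, urethane 1.25 g/kg ip. Stomach lumen perfused with saline; perfusate titrated with 25 mM NaOH. Histamine infused iv at 3 mg/kg/h. At plateau, compound given iv at 1 mg/kg. Result expressed as maximal inhibition of acid output; n = 2.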

[3] = molecular target: Histamine H2 receptor (Cavia porcellus) (UniProt P47747); experiment: H2 receptor antagonistic activity against histamine stimulated chronotropic response in isolated guinea pig right atrium at 1x10E-6 g/mL.; type: functional, tissue-based; conditions: Cardiac atrium
How it was run: (§2)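 Guinea pig atrial strip under 0.3–0.6 g tension in Tyrode solution, 30 °C, gassed with 95% O2-5% CO2. Beating rate recorded. Histamine HCl 1 × 10-6 g/mL given; after washout, test compound added (single-concentration screen 1 × 10-6 g/mL) and histamine response compared before and 30 min after dosing. IC50 from three doses by probit analysis, three atria per dose.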

[4] = tested on: Canis familiaris; experiment: Evaluated against tetragastrin stimulated gastric acid secretion in conscious Hiedenhain-pouch dogs at a dose of 0.32 mg/kg, po; type: functional; conditions: Canis lupus familiaris, Stomach
How it was run: (§3)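 Beagle Heidenhain-pouch dogs, 8–13 kg, oral dosing. Acid concentration titrated to pH 7 with 0.1 N NaOH; total acid output is volume × concentration. Change is relative to predosing output. ED50 by probit from three or four doses, three or four dogs per dose.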

[5] = tested on: Rattus norvegicus; experiment: Effect on gastric mucosal blood flow 15 minutes before dosing of HCl and aspirin after drug dosing at 10 mg/kg intragastrically; type: functional, Gastric mucosa; conditions: route intragastric
How it was run: (§4)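 Male rats, five per group, test drug suspended in 0.1% MC given intragastrically. Aspirin 200 mg/kg in 0.2 N HCl/0.1% MC (0.2 mL) given ig 15 min later. […] Reported as mean ± SEM and % of initial.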

[6] = tested on: Rattus norvegicus; experiment: Evaluated for inhibition of basal gastric acid secretion in pyolus-ligated rats after intraduodenal administration; conditions: Stomach, id
[7] = tested on: Rattus norvegicus; experiment: Effect on gastric mucosal blood flow 30 minutes after administration of HCl and aspirin after drug dosing at 10 mg/kg intragastrically; type: functional, Gastric mucosa; conditions: route intragastric; how it was run: as §4
[8] = tested on: Rattus norvegicus; experiment: Effect on gastric mucosal blood flow 15 minutes before dosing of HCl and aspirin after drug dosing at 32 mg/kg intragastrically; type: functional, Gastric mucosa; conditions: route intragastric; how it was run: as §4
[9] = tested on: Rattus norvegicus; experiment: Effect on gastric mucosal blood flow 30 minutes after administration of HCl and aspirin after drug dosing at 32 mg/kg intragastrically; type: functional, Gastric mucosa; conditions: route intragastric; how it was run: as §4
[10] = tested on: Rattus norvegicus; experiment: Effective dose against indomethacin induced gastric lesions in rats after peroral administration; type: functional; conditions: Stomach, po
How it was run: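 Male SD rats (~200 g), fasted 24 h, dosed orally with test compound in 0.1% MC, ten per group. Indomethacin 5 mg/kg in 0.1% MC given orally 30 min later, then 0.35 N HCl (5 mL/kg) orally after 1 h. Killed 1 h after that. Ulcer index is the summed lesion length. ED50 by probit from three doses.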

[11] = molecular target: Histamine H2 receptor (Cavia porcellus, UniProt P47747); experiment: Compound was tested for H2 receptor antagonistic activity against histamine stimulated chronotropic response in isolated guinea pig right atrium; type: functional, tissue-based, Cardiac atrium; how it was run: as §2
[12] = tested on: Rattus norvegicus; experiment: Effect on gastric mucosal blood flow 60 minutes after administration of HCl and aspirin after drug dosing at 32 mg/kg intragastrically; type: functional, Gastric mucosa; conditions: route intragastric; how it was run: as §4
[13] = tested on: Rattus norvegicus; experiment: Effective dose against aspirin induced gastric lesions in rats after peroral administration; type: functional; conditions: Stomach, po; how it was run: as §1
[14] = tested on: Rattus norvegicus; experiment: Effect on gastric mucosal blood flow 60 minutes after administration of HCl and aspirin after drug dosing at 10 mg/kg intragastrically; type: functional, Gastric mucosa; conditions: route intragastric; how it was run: as §4
[15] = tested on: Canis familiaris; experiment: Effective dose against tetragastrin stimulated gastric acid secretion in conscious Hiedenhain-pouch dogs after peroral administration; type: functional; conditions: Canis lupus familiaris, Stomach, po; how it was run: as §3
[16] = tested on: Rattus norvegicus; experiment: Effect on gastric mucosal blood flow at basal value which is 15 minutes before dosing of drugs at 10 mg/kg intragastrically; type: functional, Gastric mucosa; conditions: route intragastric; how it was run: as §4
[17] = tested on: Rattus norvegicus; experiment: Effect on gastric mucosal blood flow at basal value which is 15 minutes before dosing of drugs at 32 mg/kg intragastrically; type: functional, Gastric mucosa; conditions: route intragastric; how it was run: as §4

Chain of Histamine H2 receptor (Cavia porcellus) (P47747 whole entry): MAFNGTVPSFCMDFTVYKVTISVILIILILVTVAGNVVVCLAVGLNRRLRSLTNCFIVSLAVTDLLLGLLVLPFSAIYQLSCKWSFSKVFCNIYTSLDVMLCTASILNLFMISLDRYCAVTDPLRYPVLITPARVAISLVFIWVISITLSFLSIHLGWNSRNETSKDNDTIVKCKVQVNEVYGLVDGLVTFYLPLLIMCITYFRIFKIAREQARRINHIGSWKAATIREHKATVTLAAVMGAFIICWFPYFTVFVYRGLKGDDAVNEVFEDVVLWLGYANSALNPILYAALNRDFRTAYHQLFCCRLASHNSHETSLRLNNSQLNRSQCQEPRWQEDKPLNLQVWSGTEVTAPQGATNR
Chain of Histamine H2 receptor (P47747 whole entry): as above

SMILES	inhibition [3]	inhibition in vivo at 32 mg/kg [1]	inhibition in vivo at 1 mg/kg [2]	further results
CC(=O)NCc1cc(-c2csc(N=C(N)N)n2)ccn1		42%	40%	
CC(C)(C)C(=O)NCc1cccc(-c2csc(N=C(N)N)n2)n1		58%	22%	
CCC(=O)NCc1cccc(-c2csc(N=C(N)N)n2)n1	72%	70%	81%	inhibition in vivo at 0.32 mg/kg [4]: 50%
N=C(N)Nc1nc(-c2cccc(CNC(=O)CSCc3ccco3)n2)cs1	76%	49%	16%	
N=C(N)Nc1nc(-c2cccc(CC(=N)NS(N)(=O)=O)n2)cs1		16%	42%	
CN/C(=C\[N+](=O)[O-])NCc1cccc(-c2csc(N=C(N)N)n2)n1	-14%	-27%	18%	
CC(=O)NCc1cccc(-c2csc(N=C(N)N)n2)n1.Cl	66%	68%	82%	Flow rate [5]: 70.2 ml min-1 100g-1; inhibition in vivo at 0.32 mg/kg [4]: 95%; ED50 [6]: 12.6 mg/kg; Flow rate [7]: 67.9 ml min-1 100g-1; Flow rate [8]: 65.3 ml min-1 100g-1; Flow rate [9]: 63.1 ml min-1 100g-1; ED50 [10]: 6.5 mg/kg; IC50 [11]: 1300 nM; Flow rate [12]: 60.4 ml min-1 100g-1; ED50 [13]: 13.3 mg/kg; Flow rate [14]: 61 ml min-1 100g-1; ED50 [15]: 0.063 mg/kg; Flow rate [16]: 70.4 ml min-1 100g-1; Flow rate [17]: 58.9 ml min-1 100g-1
CCCC(=O)NCc1cccc(-c2csc(N=C(N)N)n2)n1	25%	56%	71%	
C/N=C(\NC#N)NCc1cccc(-c2csc(N=C(N)N)n2)n1	43%	37%	15%	
NC(N)=Nc1nc(CSCCC(N)=NS(N)(=O)=O)cs1 [FAMOTIDINE]				IC50 [11]: 300 nM
CSCC(=O)NCc1cccc(-c2csc(N=C(N)N)n2)n1	37%	80%	4%	
C/N=C(/NCc1cccc(-c2csc(N=C(N)N)n2)n1)NS(C)(=O)=O	29%	10%	24%	
N=C(N)Nc1nc(-c2ccc(CC(=N)NS(N)(=O)=O)o2)cs1	84%	49%	99%	inhibition in vivo at 0.32 mg/kg [4]: 92%
CC(=O)NCCc1cccc(-c2csc(N=C(N)N)n2)n1	3%	31%	58%	
N=C(N)Nc1nc(-c2cccc(CNC(=O)c3ccco3)n2)cs1	13%	69%	34%	
NC(N)=Nc1nc(CSCC/C(N)=N/S(N)(=O)=O)cs1 [FAMOTIDINE]	87%	22%	96%	Flow rate [5]: 73 ml min-1 100g-1; inhibition in vivo at 0.32 mg/kg [4]: 96%; ED50 [6]: 3.5 mg/kg; Flow rate [7]: 62.5 ml min-1 100g-1; Flow rate [8]: 60.5 ml min-1 100g-1; Flow rate [9]: 46.9 ml min-1 100g-1; ED50 [10]: > 100 mg/kg; Flow rate [12]: 43.4 ml min-1 100g-1; ED50 [13]: > 100 mg/kg; Flow rate [14]: 50.5 ml min-1 100g-1; ED50 [15]: 0.042 mg/kg; Flow rate [16]: 68.6 ml min-1 100g-1; Flow rate [17]: 58.4 ml min-1 100g-1
CC(=O)NCc1cncc(-c2csc(N=C(N)N)n2)c1	22%	42%	10%	
CC(C)C(=O)NCc1cccc(-c2csc(N=C(N)N)n2)n1	62%	65%	21%	
CC(=O)Nc1cccc(-c2csc(N=C(N)N)n2)n1		43%	16%	
CNC(=O)NCc1cccc(-c2csc(N=C(N)N)n2)n1	86%	57%	79%	
CCNC(=O)NCc1cccc(-c2csc(N=C(N)N)n2)n1	52%	34%	91%	
CCCNC(=O)NCc1cccc(-c2csc(N=C(N)N)n2)n1	82%	42%	90%	
CS(=O)(=O)NCc1cccc(-c2csc(N=C(N)N)n2)n1	50%	60%	46%	
CCS(=O)(=O)N/C=N\Cc1cccc(-c2csc(N=C(N)N)n2)n1	4%	1%	-18%	

The next lines start with results.

inhibition [3]	SMILES	inhibition in vivo at 32 mg/kg [1]	inhibition in vivo at 1 mg/kg [2]	further results
7%	N=C(N)Nc1nc(-c2cccc(CNC(=O)C3CCCO3)n2)cs1 (configuration not stated)	66%	6%	
2%	N=C(N)Nc1nc(-c2cccc(CNC(=O)C3CCC3)n2)cs1	82%	61%	
23%	N=C(N)Nc1nc(-c2cccc(CNC(=O)C3CCCCC3)n2)cs1	62%	23%	
2%	N=C(N)Nc1nc(-c2cccc(CNC(=O)C3CCC(=O)CC3)n2)cs1	62%	37%	
32%	N=C(N)Nc1nc(-c2cccc(CNC(=O)C3CCOC3)n2)cs1 (configuration not stated)	42%	51%	
13%	N=C(N)Nc1nc(-c2cccc(CNC(=O)C3CCCCCC3)n2)cs1	93%	43%	inhibition in vivo at 0.32 mg/kg [4]: 67%
46%	N=C(N)Nc1nc(-c2cccc(CNC=O)n2)cs1	57%	83%	
32%	N=C(N)Nc1nc(-c2cccc(CNC(=O)C3CCCC3)n2)cs1	92%	67%	inhibition in vivo at 0.32 mg/kg [4]: 22%
100%	N=C(N)Nc1nc(-c2cccc(CNC(N)=O)n2)cs1	34%	98%	inhibition in vivo at 0.32 mg/kg [4]: 78%
72%	N=C(N)Nc1nc(-c2cccc(CNC(=O)C(F)(F)F)n2)cs1	43%	43%	
60%	N=C(N)Nc1nc(-c2cccc(CNC(=O)C3CC3)n2)cs1	62%	91%	inhibition in vivo at 0.32 mg/kg [4]: 48%
